In brackets after ≈: the same amount, converted by molar mass. Activity calls are given as the source filed them. The calls are words filed in the database; no cut-off is given here.
Columns and labels:
[1] = system: Klebsiella pneumoniae; assay: Antibacterial activity against carbapenem-resistant Klebsiella pneumoniae isolate 4 expressing beta-lactamase NDM-1 obtained from urine of patient by liquid microdilution method; format: functional; conditions: for MIC: isolate 4, Urine
How it was run: (§1)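 Liquid broth microdilution at 37°C gives the MIC against each clinical isolate; results are interpreted per CLSI guidelines.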

[2] = system: Klebsiella pneumoniae; assay: Antibacterial activity against carbapenem-resistant Klebsiella pneumoniae isolate 2 expressing beta-lactamase NDM-1 obtained from urine of patient by liquid microdilution method; format: functional; conditions: for MIC: isolate 2, Urine; how it was run: as §1
[3] = system: Klebsiella pneumoniae; assay: Antibacterial activity against carbapenem-resistant Klebsiella pneumoniae isolate 1 expressing beta-lactamase NDM-1 obtained from urine of patient by Etest; format: functional; conditions: for MIC: isolate 1, Urine
How it was run: (§2)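 Etest strips on Mueller-Hinton agar at 37°C give the MIC against each clinical isolate; susceptibility is interpreted per CLSI guidelines.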

[4] = system: Klebsiella pneumoniae; assay: Antibacterial activity against carbapenem-resistant Klebsiella pneumoniae isolate 3 expressing beta-lactamase NDM-1 obtained from urine of patient by liquid microdilution method; format: functional; conditions: for MIC: isolate 3, Urine; how it was run: as §1
[5] = system: Klebsiella pneumoniae; assay: Antibacterial activity against carbapenem-resistant Klebsiella pneumoniae isolate 6 expressing beta-lactamase NDM-1 obtained from urethral pus of patient by Etest; conditions: for MIC: isolate 6, Urethral pus
[6] = system: Klebsiella pneumoniae; assay: Antibacterial activity against carbapenem-resistant Klebsiella pneumoniae isolate 7 expressing beta-lactamase NDM-1 obtained from urine of patient by Etest; format: functional; conditions: for MIC: isolate 7, Urine; how it was run: as §2
[7] = system: Klebsiella pneumoniae; assay: Antibacterial activity against carbapenem-resistant Klebsiella pneumoniae isolate 4 expressing beta-lactamase NDM-1 obtained from urine of patient by Etest; format: functional; conditions: for MIC: isolate 4, Urine; how it was run: as §2
[8] = system: Klebsiella pneumoniae; assay: Antibacterial activity against carbapenem-resistant Klebsiella pneumoniae isolate 5 expressing beta-lactamase NDM-1 obtained from urine of patient by Etest; format: functional; conditions: for MIC: isolate 5, Urine; how it was run: as §2
[9] = system: Klebsiella pneumoniae; assay: Antibacterial activity against carbapenem-resistant Klebsiella pneumoniae isolate 5 expressing beta-lactamase NDM-1 obtained from urine of patient by liquid microdilution method; format: functional; conditions: for MIC: isolate 5, Urine; how it was run: as §1
[10] = system: Escherichia coli; assay: Antimicrobial activity against Escherichia coli J53; format: functional
How it was run: (§3)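 Strains: azide-resistant E. coli J53 recipient and its transconjugant. The transconjugant came from conjugation with K. pneumoniae Kp7 donor, selected on ceftazidime (30 µg/ml) plus azide (100 µg/ml). MICs were by Etest on Mueller-Hinton agar and by liquid microdilution at 37°C, interpreted per CLSI.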

[11] = system: Klebsiella pneumoniae; assay: Antibacterial activity against carbapenem-resistant Klebsiella pneumoniae isolate 6 expressing beta-lactamase NDM-1 obtained from urethral pus of patient by liquid microdilution method; conditions: for MIC: isolate 6, Urethral pus
[12] = system: Klebsiella pneumoniae; assay: Antibacterial activity against carbapenem-resistant Klebsiella pneumoniae isolate 7 expressing beta-lactamase NDM-1 obtained from urine of patient by liquid microdilution method; format: functional; conditions: for MIC: isolate 7, Urine; how it was run: as §1
[13] = system: Klebsiella pneumoniae; assay: Antibacterial activity against carbapenem-resistant Klebsiella pneumoniae isolate 1 expressing beta-lactamase NDM-1 obtained from urine of patient by liquid microdilution method; format: functional; conditions: for MIC: isolate 1, Urine; how it was run: as §1
[14] = system: Klebsiella pneumoniae; assay: Antibacterial activity against carbapenem-resistant Klebsiella pneumoniae isolate 3 expressing beta-lactamase NDM-1 obtained from urine of patient by Etest; format: functional; conditions: for MIC: isolate 3, Urine; how it was run: as §2
[15] = system: Klebsiella pneumoniae; assay: Antibacterial activity against carbapenem-resistant Klebsiella pneumoniae isolate 2 expressing beta-lactamase NDM-1 obtained from urine of patient by Etest; format: functional; conditions: for MIC: isolate 2, Urine; how it was run: as §2
[16] = system: Escherichia coli; assay: Antimicrobial activity against Escherichia coli J53 harboring Klebsiella pneumoniae Kp7 beta-lactamase NDM-1; format: functional; how it was run: as §3

Compound | MIC [1] [µg/mL] | MIC [2] [µg/mL] | MIC [3] [µg/mL] | MIC [4] [µg/mL] | MIC [5] [µg/mL] | MIC [6] [µg/mL] | MIC [7] [µg/mL] | MIC [8] [µg/mL] | MIC [9] [µg/mL] | MIC [10] [µg/mL] | MIC [11] [µg/mL] | MIC [12] [µg/mL] | MIC [13] [µg/mL] | MIC [14] [µg/mL] | MIC [15] [µg/mL] | MIC [16] [µg/mL] | other results
C[C@@H](O)[C@H]1C(=O)N2C(C(=O)O)=C(SCCNC=N)C[C@H]12 [IMIPENEM ANHYDROUS] | > 32 | > 32 | > 32 | > 32 | > 32 | > 32 | > 32 | > 32 | > 32 | 0.12 (≈ 0.401 µM) | > 32 | > 32 | > 32 | > 32 | > 32 | 4 (≈ 13.4 µM) | 
C[C@@H](O)[C@H]1C(=O)N2C(C(=O)O)=C(S[C@@H]3CN[C@H](CNS(N)(=O)=O)C3)[C@H](C)[C@H]12 [DORIPENEM] | > 32 | > 32 | > 32 | > 32 | > 32 | > 32 | > 32 | > 32 | > 32 | 0.12 (≈ 0.285 µM) | > 32 | > 32 | > 32 | > 32 | > 32 | 1.5 (≈ 3.57 µM) | 
C[C@@H](O)[C@H]1C(=O)N2C(C(=O)O)=C(S[C@@H]3CN[C@H](C(=O)N(C)C)C3)[C@H](C)[C@H]12 [MEROPENEM] | > 32 | > 32 | > 32 | > 32 | > 32 | > 32 | > 32 | > 32 | > 32 | 0.12 (≈ 0.313 µM) | > 32 | > 32 | > 32 | > 32 | > 32 | 1.5 (≈ 3.91 µM) | 
C[C@@H](O)[C@H]1C(=O)N2C(C(=O)O)=C(S[C@@H]3CN[C@H](C(=O)Nc4cccc(C(=O)O)c4)C3)[C@H](C)[C@H]12 [ERTAPENEM] | > 32 | > 32 | > 32 | > 32 | > 32 | > 32 | > 32 | > 32 | > 32 | 0.12 (≈ 0.252 µM) | > 32 | > 32 | > 32 | > 32 | > 32 | 1.5 (≈ 3.15 µM) | 
O=C(N[C@H](CO)[C@H](O)c1ccc([N+](=O)[O-])cc1)C(Cl)Cl |  |  |  |  |  |  |  |  |  |  |  |  |  |  |  |  | Activity [1]: inactive; Activity [2]: inactive; Activity [3]: inactive; Activity [4]: inactive; Activity [5]: inactive; Activity [6]: inactive; Activity [7]: inactive; Activity [8]: inactive; Activity [9]: inactive; Activity [11]: inactive; Activity [12]: inactive; Activity [13]: inactive; Activity [14]: inactive; Activity [15]: inactive

From ChEMBL document CHEMBL1687843, “Detection of NDM-1-producing Klebsiella pneumoniae in Kenya” (2011)
